Measurements from article PMC7245552 (Cell chemical biology, 2020).
Changes are numbered by the printed parent chain. Numbers in names are those of the source. Values belong to the molecule of their own block, whether it stands above or below them.

Experiments:
K2P2.1 I110E = target: T1, K2P2.1 I110E (Mus musculus, UniProt P97438, I125E); assay: TEVC recordings in Xenopus oocytes, K2P2.1 I110E; format: cell-based, Murine; details: K2P2.1 I110E versus K2P2.1 I110D
T1 sequence (P97438 1-411 isoform P97438-2 I110E): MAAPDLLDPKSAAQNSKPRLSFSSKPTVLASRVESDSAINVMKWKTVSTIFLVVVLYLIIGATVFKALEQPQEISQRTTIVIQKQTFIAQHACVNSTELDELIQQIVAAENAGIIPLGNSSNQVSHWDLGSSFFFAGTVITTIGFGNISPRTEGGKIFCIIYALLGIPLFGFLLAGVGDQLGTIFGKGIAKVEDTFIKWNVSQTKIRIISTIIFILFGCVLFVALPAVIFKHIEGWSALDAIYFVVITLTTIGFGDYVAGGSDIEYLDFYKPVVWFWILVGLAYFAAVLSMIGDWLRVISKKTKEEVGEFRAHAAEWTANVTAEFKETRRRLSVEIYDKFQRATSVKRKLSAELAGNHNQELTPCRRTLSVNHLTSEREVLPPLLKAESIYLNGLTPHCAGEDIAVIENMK
How it was run: (§1)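 Murine channel cRNA (0.1–6 ng) injected into defolliculated stage V–VI X. laevis oocytes kept at 18°C in ND96 with antibiotics. TEVC 24–48 h later with constant ND96 perfusion; −80 mV hold, 500 ms ramp −140 to +50 mV. Ruthenium compounds were freshly dissolved in ND96. Block corrected for uninjected-oocyte basal current. ≥3 oocytes from ≥2 batches per point; IC50 from Hill fit, coefficient fixed −1.0.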

K2P2.1 I110D/N147D = target: T2, K2P2.1 I110D/N147D (Mus musculus, UniProt P97438, I125D/N162D); assay: TEVC recordings in Xenopus oocytes, K2P2.1 I110D/N147D; format: cell-based, Murine; details: I110D/N147D pair; T = 298K
T2 sequence (P97438 1-411 isoform P97438-2 I110D/N147D): T1 sequence (P97438 1-411 isoform P97438-2 I110E) with E110D, N147D
How it was run: (§2)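 Coupling energy was computed as ΔΔGΩ = RT lnΩ, with R=1.987 cal mol−1 deg−1 and T=298 K. Inputs were RuR inhibition measurements by TEVC in X. laevis oocytes expressing murine mutant channels: −80 mV hold, 500 ms ramp −140 to +50 mV, ND96 perfusion. IC50s came from a Hill fit with coefficient −1.0, using ≥3 oocytes from ≥2 batches per point.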

K2P2.1 I110D/N147E = target: T3, K2P2.1 I110D/N147E (Mus musculus, UniProt P97438, I125D/N162E); assay: TEVC recordings in Xenopus oocytes, K2P2.1 I110D/N147E; format: cell-based, Murine; details: I110D/N147E pair; T = 298K
T3 sequence (P97438 1-411 isoform P97438-2 I110D/N147E): T1 sequence (P97438 1-411 isoform P97438-2 I110E) with E110D, N147E
How it was run: as §2

K2P2.1 I110D = target: T4, K2P2.1 I110D (Mus musculus, UniProt P97438, I125D); assay: TEVC recordings in Xenopus oocytes, K2P2.1 I110D; format: cell-based, Murine
T4 sequence (P97438 1-411 isoform P97438-2 I110D): T1 sequence (P97438 1-411 isoform P97438-2 I110E) with E110D

K2P2.1 (TREK-1) [1] = details: read-out: EC50 (ML335) activation, ref Lolicato et al., 2017; cited from earlier work
K2P2.1 (TREK-1) [2] = target: T5, K2P2.1 (TREK-1) (Mus musculus, UniProt P97438); assay: TEVC recordings in Xenopus oocytes, K2P2.1; format: cell-based, Murine; details: 100 μM Ru360 applied to K2P2.1 (TREK-1)
T5 sequence (P97438 1-411 isoform P97438-2): T1 sequence (P97438 1-411 isoform P97438-2 I110E) with E110I
How it was run: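 Oocytes expressing murine wild-type channel were perfused with ND96 until current was stable, then with 100 μM Ru360 freshly prepared in ND96 and kept light-protected, until current stabilised again. Currents were elicited from a −80 mV hold by a 500 ms ramp −140 to +50 mV. Fractional block was corrected for basal current averaged from uninjected oocytes (n=14).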

K2P10.1 (TREK-2) = target: T6, K2P10.1 (TREK-2) (Mus musculus, UniProt Q8BUW1); assay: TEVC recordings in Xenopus oocytes, K2P10.1; format: cell-based, Murine
T6 sequence (Q8BUW1 1-535): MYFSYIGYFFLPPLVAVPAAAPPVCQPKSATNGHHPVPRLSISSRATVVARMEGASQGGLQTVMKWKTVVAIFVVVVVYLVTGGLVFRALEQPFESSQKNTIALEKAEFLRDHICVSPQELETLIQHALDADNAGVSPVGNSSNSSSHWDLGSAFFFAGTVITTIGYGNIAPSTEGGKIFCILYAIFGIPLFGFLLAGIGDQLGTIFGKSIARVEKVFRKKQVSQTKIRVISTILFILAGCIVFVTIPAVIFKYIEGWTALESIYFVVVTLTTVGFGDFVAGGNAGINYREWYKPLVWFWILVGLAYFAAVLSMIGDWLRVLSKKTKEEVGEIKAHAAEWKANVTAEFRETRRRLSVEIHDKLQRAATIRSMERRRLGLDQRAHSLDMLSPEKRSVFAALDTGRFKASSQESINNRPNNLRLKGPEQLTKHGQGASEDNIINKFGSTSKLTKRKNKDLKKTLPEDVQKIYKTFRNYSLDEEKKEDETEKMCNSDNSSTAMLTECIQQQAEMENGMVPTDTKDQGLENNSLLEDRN
How it was run: as §1

crystal structure = target: the molecule itself; assay: crystal structure

RuR inhibition fold weaker than that observed for K2P2.1 I110D (K2P2.1 I110E): ~ 50 fold | ΔΔG coupling energy, double mutant cycle analysis of RuR binding (K2P2.1 I110D/N147D): -4.1 kcal/mol | ΔΔG coupling energy, double mutant cycle analysis of RuR binding (K2P2.1 I110D/N147E): -0.3 kcal/mol
Molecule: N.N.N.N.N.N.N.N.N.N.N.N.N.N.[Cl-].[Cl-].[Cl-].[Cl-].[Cl-].[Cl-].[O-2].[O-2].[Ru+3].[Ru+3].[Ru+4] [RuR, Ruthenium Red]

EC50 (K2P2.1 I110D; read-out: EC50 (ML335) activation, TEVC): 11.8 ± 2.3 µM
Molecule: CS(=O)(=O)Nc1ccc(C(=O)NCc2ccc(Cl)cc2Cl)cc1 [ML335]
EC50 (K2P2.1 (TREK-1) [1]): 14.3 ± 2.7 µM

Effect on channel current (K2P2.1 (TREK-1) [2]): no effect | Ru360 IC50 fold weaker than that for RuR (K2P2.1 I110D): > 10 fold | Ru360 IC50 fold weaker than that for RuR (K2P10.1 (TREK-2)): > 10 fold
Molecule: Ru360

B1: K2P2.1 (TREK-1)CRYST I110D (domain or fragment, mouse, UniProt P97438-2 21-322, looked up)
chain: SFSSKPTVLASRVESDSAINVMKWKTVSTIFLVVVLYLIIGATVFKALEQPQEISQRTTIVIQREKFLRAHPCVSDQELDELIQQIVAADNAGIIPLGASSNQVSHWDLGSSFFFAGTVITTIGFGNISPRTEGGKIFCIIYALLGIPLFGFLLAGVGDQLGTIFGKGIAKVEDTFIKWNVSQTKIRIISTIIFILFGCVLFVALPAVIFKHIEGWSALDAIYFVVITLTTIGFGDYVAGGSDIEYLDFYKPVVWFWILVGLAYFAAVLSMIGDWLRVICKKTKEAVGEFRAHAAEWTANVT
binding result (crystal structure): binds
